# Measurements taken from publication PMC2937276 (Molecular cancer therapeutics, 2010).
# Legend:
# [1] = tested on: GBM cells; test: Apoptosis analysis; assay type: cell-based, Mouse; conditions: 250 nM
# Method in brief: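 Two apoptosis read-outs on primary mouse GBM cultures (DMEM, 10% FBS), each with 250 nM compound for the indicated times. Pyknotic nuclei: 10,000 cells per chamber-slide well, fixed in fresh 4% PFA for 15 min, Hoechst 33258 at 5 µg/ml for 5 min. Nuclei were scored by fluorescence microscopy as % pyknotic over total across three areas. Cleaved caspase-3: western blot. Mean of three independent experiments ± SD.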
# [2] = tested on: Hsp90 client proteins EGFR, Akt, Cdk4 and CyclinD1; test: Immunoblot analysis of Hsp90 client proteins in human GBM cultures; assay type: cell-based; conditions: human primary GBM culture cells; 250 nM, 24 hours
# Method in brief: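 Human primary GBM cultures in DMEM with 10% FBS, given 250 nM test compound or vehicle for 24 h. Lysed in RIPA with 5 mM Na3VO4 and protease inhibitors. Equal protein (40 µg) resolved by SDS-PAGE, transferred to PVDF, blocked in TBS-T with 1% BSA and 5% milk. Primary antibodies overnight at 4°C, secondary 1:10000 for 1 h at room temperature, ECL.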
# [3] = tested on: GBM culture GBM-2; test: XTT cell proliferation assay; assay type: cell-based, Mouse; conditions: Mus musculus, GBM2, 36 h
# Method in brief: (§1)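 Primary human or mouse GBM cultures (DMEM, 10% FBS) were seeded at 5000 cells per 96-well well. Cells were cultured with test compound or vehicle for 36 h. Proliferation was read by XTT assay in quadruplicate. IC50 came from nonlinear-regression curve fitting.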
# [4] = tested on: GBM culture GBM15; test: XTT cell proliferation assay; assay type: cell-based, Human; conditions: Homo sapiens, 36 h
# Method in brief: as §1
# [5] = tested on: primary astrocytes cultures; test: Cell counting, growth of primary astrocytes under drug; assay type: cell-based, Mouse; conditions: increasing concentrations for 24 hours; 250 nM over time
# Method in brief: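 Primary mouse astrocyte cultures were grown with rising compound concentrations for 24 h, then counted. A second set was exposed to 250 nM for the indicated times before viable-cell counts. Counts are expressed as % of untreated cells. Values are means of triplicates with SD; t-test.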
smiles,measurement,setting,value
O=C1OCC/C=C/CC/C=C/C(=N/OCC(=O)N2CCCCC2)Cc2c(Cl)c(O)cc(O)c21 [NXD30001],cleaved-caspase 3 (western blot),[1],appearance of cleaved-caspase 3
same,increase in apoptosis level (pyknotic nucleated cells),[1],10 fold
same,Hsp90 client protein levels (western blot),[2],"deplete the Hsp90 client proteins EGFR, Akt, Cdk4 and CyclinD1"
same,IC50,[3],111 ± 9.4 nM
same,IC50,[4],60.7 ± 0.5 nM
same,inhibition of astrocyte growth,[5],but not of astrocytes
